The subject of test [1] is RAW264.7. Briefly: Induction of ROS generation in mouse RAW264.7 cells at 5 uM after 24 hrs by H2DCFDA probe based fluorescence assay. The class given is functional, cell-based. Put shortly: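 Adhered RAW 264.7 macrophages (2 h, 37 °C, 5% CO2) exposed to compounds at 5 μM without LPS for 24 h, compared with untreated cells. 2,7-Dichlorodihydrofluorescein diacetate added (final 10 μM) for an additional 10 min at 37 °C. Dichlorofluorescein fluorescence measured at λex/λem 485/518 nm. At least triplicate.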

Test [2] has as its system RAW264.7. Briefly: Immunomodulatory activity in mouse RAW264.7 cells assessed as inhibition of LPS-induced ROS level at 5 uM after 24 hrs by H2DCFDA probe based fluorescence assay relative to control. In kind it is functional. The note with it: RAW264.7, 24 h. Put shortly: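 RAW 264.7 macrophages allowed to adhere 2 h at 37 °C, 5% CO2, then given compounds (5 μM) co-incubated with E. coli serotype 055:B5 LPS (1.0 μg/mL) for 24 h. DCFH-DA then added (final 10 μM) for 10 min at 37 °C. Fluorescence read at 485/518 nm; % reduction of LPS-induced ROS. At least triplicate, mean ± SD.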

Test [3] deals with RAW264.7. Briefly: Cytotoxicity against mouse RAW264.7 cells assessed as reduction in cell viability after 24 hrs by MTS assay. In kind it is functional, cell-based. The note with it: RAW264.7, 24 h. Put shortly:
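RAW 264.7 murine macrophages (DMEM, 10% FBS, 37 °C, 5% CO2) seeded 6 × 10^3 cells/well and cultured 2 h. Medium then replaced with compound-containing medium (1.25−10.0 μM range), 24 h exposure. MTS reagent added, formazan read 2 h later at 492 nm with 690 nm background. IC50 reported; at least triplicate, mean ± SD.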
A general note: Tetrazolium assays rely on reduction of a dye to a coloured formazan, in cell work by metabolically active cells.

Active and inactive are the calls of the source. The calls are words filed in the database; no cut-off is given here.

For the compound `CCC(C)[C@H](O)[C@@H]1O[C@H]2C[C@H]3[C@@H]4C[C@H](O[C@@H]5O[C@H](C)[C@@H](O)[C@H](O[C@@H]6O[C@H](C)[C@@H](O[C@@H]7O[C@H](CO)[C@@H](O)[C@H](O)[C@H]7O[C@@H]7O[C@H](C)[C@H](O)[C@H](O)[C@H]7O)[C@H](O)[C@H]6O[C@@H]6O[C@H](C)[C@@H](O)[C@H](O)[C@H]6O)[C@H]5O)[C@H]5C[C@@H](OS(=O)(=O)O)CC[C@]5(C)C4=CC[C@]3(C)[C@H]2[C@@]1(C)O` (stereo partly specified), in the test on RAW264.7 [1], the result was inactive. In addition, the inhibition at 5 µM in the test with RAW264.7 [2] turned out to be 40%. As to `CC(=O)[C@H]1CC[C@H]2[C@@H]3C[C@H](O[C@@H]4O[C@H](C)[C@@H](O)[C@H](O[C@@H]5OC[C@@H](O[C@@H]6O[C@H](C)[C@@H](O)[C@H](O)[C@H]6O[C@@H]6O[C@H](C)[C@H](O)[C@H](O)[C@H]6O)[C@H](O)[C@H]5O[C@@H]5O[C@H](C)[C@@H](O)[C@H](O)[C@H]5O)[C@H]4O)[C@H]4C[C@@H](OS(=O)(=O)O)CC[C@]4(C)C3=CC[C@]12C`, in the test on RAW264.7 [1], the result was inactive. Further, in the test on RAW264.7 [3], the IC50 fell in the range of 1.25 to 10 µM.

As to `CC(C)[C@H](C)[C@@H]1O[C@H]1[C@](C)(O)[C@H]1[C@@H](O)C[C@H]2[C@@H]3C[C@H](O[C@@H]4O[C@H](C)[C@@H](O)[C@H](O[C@@H]5O[C@H](C)[C@@H](O[C@@H]6O[C@H](CO)[C@@H](O)[C@H](O)[C@H]6O[C@@H]6O[C@H](C)[C@H](O)[C@H](O)[C@H]6O)[C@H](O)[C@H]5O[C@@H]5O[C@H](C)[C@@H](O)[C@H](O)[C@H]5O)[C@H]4O)[C@H]4C[C@@H](OS(=O)(=O)O)CC[C@]4(C)C3=CC[C@]12C`, in the test with RAW264.7 [1], the outcome was inactive. Moreover, the IC50 with RAW264.7 [3] amounted to 6.4 µM. With `C[C@H]1O[C@@H](O[C@H]2[C@H](O[C@@H]3CO[C@@H](O[C@@H]4[C@@H](O)[C@H](O[C@H]5C[C@@H]6C(=CC[C@@]7(C)[C@H]6CC[C@@H]7[C@@](C)(O)C(=O)/C=C/C(C)(C)O)[C@@]6(C)CC[C@H](OS(=O)(=O)O)C[C@H]56)O[C@H](C)[C@H]4O)[C@H](O[C@@H]4O[C@H](C)[C@@H](O)[C@H](O)[C@H]4O)[C@H]3O)O[C@H](C)[C@@H](O)[C@@H]2O)[C@H](O)[C@@H](O)[C@H]1O`, the outcome in the test with RAW264.7 [1] was inactive. The IC50 with RAW264.7 [3] lay in the range of 1.25 to 10 µM. Take `CC(C)CCC(=O)[C@](C)(O)[C@H]1CC[C@H]2[C@@H]3C[C@H](O[C@@H]4O[C@H](C)[C@@H](O)[C@H](O[C@@H]5OC[C@@H](O[C@@H]6O[C@H](C)[C@@H](O)[C@H](O)[C@H]6O[C@@H]6O[C@H](C)[C@H](O)[C@H](O)[C@H]6O)[C@H](O)[C@H]5O[C@@H]5O[C@H](C)[C@@H](O)[C@H](O)[C@H]5O)[C@H]4O)[C@H]4C[C@@H](OS(=O)(=O)O)CC[C@]4(C)C3=CC[C@@]21C`: the outcome in the test with RAW264.7 [1] was inactive. In addition, the inhibition at 5 µM in the test on RAW264.7 [2] is 55%. With `CC(C)=CC[C@H](O)[C@](C)(O)[C@H]1CC[C@H]2[C@@H]3C[C@H](O[C@@H]4O[C@H](C)[C@@H](O)[C@H](O[C@@H]5OC[C@@H](O[C@@H]6O[C@H](C)[C@@H](O)[C@H](O)[C@H]6O[C@@H]6O[C@H](C)[C@H](O)[C@H](O)[C@H]6O)[C@H](O)[C@H]5O[C@@H]5O[C@H](C)[C@@H](O)[C@H](O)[C@H]5O)[C@H]4O)[C@H]4C[C@@H](OS(=O)(=O)O)CC[C@]4(C)C3=CC[C@]12C`, the result with RAW264.7 [1] was inactive.

As to `CC(C)C(C)[C@H](O)[C@@H]1O[C@H]2C[C@H]3[C@@H]4C[C@H](O[C@@H]5O[C@H](C)[C@@H](O)[C@H](O[C@@H]6O[C@H](C)[C@@H](O[C@@H]7O[C@H](CO)[C@@H](O)[C@H](O)[C@H]7O[C@@H]7O[C@H](C)[C@H](O)[C@H](O)[C@H]7O)[C@H](O)[C@H]6O[C@@H]6O[C@H](C)[C@@H](O)[C@H](O)[C@H]6O)[C@H]5O)[C@H]5C[C@@H](OS(=O)(=O)O)CC[C@]5(C)C4=CC[C@]3(C)[C@H]2[C@@]1(C)O` (stereo partly specified), the outcome with RAW264.7 [1] was inactive. In addition, the IC50 in the test on RAW264.7 [3] lay within 1.25 to 10 µM. With `CC(C)CC[C@H](O)[C@](C)(O)[C@H]1CC[C@H]2[C@@H]3C[C@H](O[C@@H]4O[C@H](C)[C@@H](O)[C@H](O[C@@H]5OC[C@@H](O[C@@H]6O[C@H](C)[C@@H](O)[C@H](O)[C@H]6O[C@@H]6O[C@H](C)[C@H](O)[C@H](O)[C@H]6O)[C@H](O)[C@H]5O[C@@H]5O[C@H](C)[C@@H](O)[C@H](O)[C@H]5O)[C@H]4O)[C@H]4C[C@@H](OS(=O)(=O)O)CC[C@]4(C)C3=CC[C@]12C`, the result in the test on RAW264.7 [1] was inactive. Also, the half-inhibitory concentration (IC50) with RAW264.7 [3] was 1.25 to 10 µM. For the same compound, the inhibition at 5 µM with RAW264.7 [2] came out at 28%. In the case of `CC(C)CC(=O)C[C@](C)(O)[C@H]1CC[C@H]2[C@@H]3C[C@H](O[C@@H]4O[C@H](C)[C@@H](O)[C@H](O[C@@H]5OC[C@@H](O[C@@H]6O[C@H](CO)[C@@H](O)[C@H](O)[C@H]6O[C@@H]6O[C@H](C)[C@H](O)[C@H](O)[C@H]6O)[C@H](O)[C@H]5O[C@@H]5O[C@H](C)[C@@H](O)[C@H](O)[C@H]5O)[C@H]4O)[C@H]4C[C@@H](OS(=O)(=O)O)CC[C@]4(C)C3=CC[C@@]21C`, the outcome with RAW264.7 [1] was inactive. Regarding `CC(=O)[C@H]1CC[C@H]2[C@@H]3C[C@H](O[C@@H]4O[C@H](C)[C@@H](O)[C@H](O[C@@H]5OC[C@@H](O[C@@H]6O[C@H](CO)[C@H](O)[C@H](O)[C@H]6O[C@@H]6O[C@H](C)[C@H](O)[C@H](O)[C@H]6O)[C@H](O)[C@H]5O[C@@H]5O[C@H](C)[C@@H](O)[C@H](O)[C@H]5O)[C@H]4O)[C@H]4C[C@@H](OS(=O)(=O)O)CC[C@]4(C)C3=CC[C@]12C`, the result in the test with RAW264.7 [1] was inactive. Also, the 50% inhibitory concentration (IC50) with RAW264.7 [3] was 1.25 to 10 µM. The corresponding values for `CC(C)CC(=O)C[C@](C)(O)[C@H]1CC[C@H]2[C@@H]3C[C@H](O[C@@H]4O[C@H](C)[C@@H](O)[C@H](O[C@@H]5OC[C@@H](O[C@@H]6O[C@H](CO)[C@H](O)[C@H](O)[C@H]6O[C@@H]6O[C@H](C)[C@H](O)[C@H](O)[C@H]6O)[C@H](O)[C@H]5O[C@@H]5O[C@H](C)[C@@H](O)[C@H](O)[C@H]5O)[C@H]4O)[C@H]4C[C@@H](OS(=O)(=O)O)CC[C@]4(C)C3=CC[C@@]21C` are “inactive” and 7 µM.

The inhibition is how much of the control response was suppressed. A word on the IC50: it is the concentration that inhibits the measured activity by half.

The values are drawn from ChEMBL document CHEMBL4130468, “Furostane Series Asterosaponins and Other Unusual Steroid Oligoglycosides from the Tropical Starfish Pentaceraster regulus” (J Nat Prod, 2017).
